From ChEMBL document CHEMBL4715840, “Antibacterial activity of lipo-α/sulfono-γ-AA hybrid peptides” (Eur J Med Chem, 2020) come the findings set out here.

The subject of data set [1] is Enterococcus faecalis. Nature of the data set: Antibacterial activity against Enterococcus faecalis ATCC 700802 incubated for 12 to 16 hrs by microtiter method. It is filed as functional. The following applies: time 12-16 hrs. In a few lines:
(§1)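 Single colonies grown overnight in TSB at 37 °C, diluted 100-fold and grown to mid-log phase. Equal volumes of bacterial suspension and peptide dilutions in TSB mixed and incubated 37 °C for 12-16 h. Growth read as absorbance at 600 nm. MIC taken as lowest concentration inhibiting growth. Three repeats, duplicates each.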

For data set [2], the system named is Pseudomonas aeruginosa. Nature of the data set: Antibacterial activity against Pseudomonas aeruginosa ATCC 27853 incubated for 12 to 16 hrs by microtiter method. It counts as functional. The note with it: time 12-16 hrs. In a few lines:
as §1

Data set [3] relates to Staphylococcus aureus. Nature of the data set: Antibacterial activity against methicillin-resistant Staphylococcus aureus ATCC 33591 incubated for 12 to 16 hrs by microtiter method. It counts as functional. The note with it: time 12-16 hrs. In short, it runs like this: (§2)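 Single colony grown overnight at 37 °C in TSB, diluted 100-fold and grown to mid-log phase. Equal volumes of cell suspension and peptide serial dilutions in TSB were combined and incubated 37 °C for 12-16 h. Growth read as absorbance at 600 nm. MIC taken as the lowest concentration inhibiting growth. Three repeats, each in duplicate.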

Data set [4] deals with Staphylococcus epidermidis. Nature of the data set: Antibacterial activity against methicillin-resistant Staphylococcus epidermidis RP62A incubated for 12 to 16 hrs by microtiter method. The note with it: time 12-16 hrs. It counts as functional. In a few lines: as §2
Data set [5] deals with Escherichia coli. Nature of the data set: Antibacterial activity against Escherichia coli ATCC 25922 incubated for 12 to 16 hrs by microtiter method. It is filed as functional. The following applies: time 12-16 hrs. In short, it runs like this: as §1
A short description of data set [6]: Selectivity index, ratio of HC50 for human RBC to MIC for methicillin-resistant Staphylococcus aureus ATCC 33591. It is filed as toxicity. The following applies: human red blood cells, read-out: Selectivity Index.
A short description of data set [7]: Hemolytic activity against RBC (unknown origin). It counts as ADME, cell-based, Erythrocyte. The following applies: red blood cells (erythrocytes).
Data set [8] deals with Cell membrane. Nature of the data set: Induction of membrane disruption in methicillin-resistant Staphylococcus aureus ATCC 33591 at 6 ug/ml measured after 2 hrs by DAPI/propidium iodide staining based fluorescence microscopic analysis. It counts as subcellular. The following applies: dose 6.0 µg/ml. In a few lines: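 Mid-log cells exposed to peptide at 37 °C for 2 h. Methods give 10 µg/mL; the legend gives 6 µg/mL. Cells pelleted at 5000g for 15 min and washed in PBS. Stained with PI (5 µg/mL), washed three times in PBS, then stained with DAPI (10 µg/mL), each stain 15 min on ice in the dark. Imaged with a 100X oil objective. Untreated cells as control.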

Data set [9] has as its system Escherichia coli. Nature of the data set: Bactericidal activity against Escherichia coli ATCC 25922 at 25 to 50 ug/ml measured after 60 mins by time-kill assay. It counts as functional, organism-based. The following applies: dose 25-50 µg/ml. In a few lines:
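Mid-log TSB cultures at 37 °C diluted to 1 × 10^6 CFU/mL and exposed to 12.5, 25 or 50 µg/mL peptide for 10 min, 30 min, 1 h and 2 h. Aliquots diluted 102 to 104-fold and plated. Colonies counted after overnight incubation at 37 °C and plotted against exposure time.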

Data set [10] concerns Staphylococcus aureus. Nature of the data set: Bactericidal activity against methicillin-resistant Staphylococcus aureus ATCC 33591 at 50 ug/ml measured after 10 mins by time-kill assay. It counts as functional, organism-based. In short, it runs like this: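 Cells grown in TSB at 37 °C to mid-log phase, diluted to 1 × 10^6 CFU/mL, then exposed to peptide at 12.5, 25 or 50 µg/mL for 10 min, 30 min, 1 h and 2 h. Samples diluted 102 to 104-fold and plated. Colonies counted after overnight growth at 37 °C and plotted against exposure time.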

For data set [11], the system named is Cell membrane. As to the kind of experiment: Induction of membrane disruption in methicillin-resistant Staphylococcus aureus ATCC 33591 at 250 ug/ml measured for 30 mins by DiSC35 dye based fluorescence assay. It is filed as subcellular. The following applies: dose 250.0 µg/ml. In short, it runs like this: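 Mid-log cells washed with 5 mM HEPES and 5 mM glucose. Resuspended at 10^8 CFU/mL in 5 mM glucose, 5 mM HEPES and 100 mM KCl mixed 1:1:1, with 2 µM DiSC3(5), at 37 °C. Fluorescence (ex 622, em 670 nm) followed for 30 min. Peptide at 250 µg/mL added once the minimum was reached, about 20 min. Untreated culture as negative control. At least three repeats in duplicate.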

Data set [12] relates to Cell membrane. Nature of the data set: Induction of membrane disruption in Escherichia coli at 6 ug/ml measured after 2 hrs by DAPI/propidium iodide staining based fluorescence microscopic analysis. The note with it: dose 6.0 µg/ml. In a few lines:
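Mid-log bacteria exposed to peptide for 2 h at 37 °C, then centrifuged at 5000g for 15 min and washed with PBS. Stained with PI (5 µg/mL), washed three times in PBS, then stained with DAPI (10 µg/mL), each stain 15 min on ice in the dark. Viewed by fluorescence microscopy with a 100X oil objective.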

Data set [13] relates to Cell membrane. As to the kind of experiment: Induction of membrane disruption in Escherichia coli at 250 ug/ml measured for 30 mins by DiSC35 dye based fluorescence assay. It counts as subcellular. The following applies: dose 250.0 µg/ml.

Values after ≈ are worked out from the molar mass of the structure shown. Active and inactive are the calls of the source.

Broadly, the MIC is the smallest concentration in the dilution series that meets the test's criterion for growth inhibition. As to `CCCCCCCCCCCCCCCC(=O)N[C@@H](CCCCN)CN(CC(N)=O)S(=O)(=O)Cc1ccccc1`, the minimal inhibitory concentration (MIC) was 5 µg/mL (≈ 8.61 µM) in data set [1]; greater than 50 µg/mL in data set [2]; 5 µg/mL (≈ 8.61 µM) in [3]; 8 µg/mL (≈ 13.8 µM) in data set [4]; greater than 50 µg/mL in data set [5].
On to `CCCCCCCCCCCCCCCCCC(=O)N[C@@H](CCCCN)C(=O)N[C@@H](CCCCN)CN(CC(N)=O)S(=O)(=O)Cc1ccccc1`, for which the MIC in [1] was 5 µg/mL (≈ 6.78 µM); in data set [2], greater than 50 µg/mL; in data set [3], 2 µg/mL (≈ 2.71 µM); in data set [4], 20 µg/mL (≈ 27.1 µM); in data set [5], greater than 50 µg/mL.
Take `CCCCCCCCCCCCCCCCNC(=O)CN(C[C@@H](N)CCCCN)S(=O)(=O)Cc1ccccc1`: the MIC was 5 µg/mL (≈ 8.82 µM) in data set [1]; greater than 50 µg/mL in data set [2]; 5 µg/mL (≈ 8.82 µM) in [3]; 20 µg/mL (≈ 35.3 µM) in data set [4]; 5 µg/mL (≈ 8.82 µM) in data set [5].
In the case of `CCCCCCCCCCCCCCCCNC(=O)CN(C[C@H](CCCCN)NC(=O)[C@@H](N)CCCCN)S(=O)(=O)Cc1ccccc1`, the MIC in data set [1] was 5 µg/mL (≈ 7.19 µM); in data set [2] it was greater than 50 µg/mL; in data set [3], 5 µg/mL (≈ 7.19 µM); in data set [4], 20 µg/mL (≈ 28.8 µM); in data set [5] it was 5 µg/mL (≈ 7.19 µM).
`CCCCCCCCCC(=O)N[C@@H](CCCCN)C(=O)N[C@@H](CCCCN)CN(CC(N)=O)S(=O)(=O)Cc1ccccc1`: the minimal inhibitory concentration (MIC) in data set [1], in [2], in [3], in data set [4] and in data set [5] was greater than 50 µg/mL each time.
For orientation: HC50 means the concentration that lyses half of the red blood cells. A lower HC50 goes with stronger haemolysis. Turning to `CCCCCCCCCCCCCCCC(=O)N[C@@H](CCCCN)C(=O)N[C@@H](CCCCN)CN(CC(=O)N[C@@H](CCCCN)CN(CC(N)=O)S(=O)(=O)Cc1ccccc1)S(=O)(=O)Cc1ccccc1`, the MIC in data set [1] worked out at 5 µg/mL (≈ 4.83 µM); in data set [2], 8 µg/mL (≈ 7.73 µM); in [3] it was 2 µg/mL (≈ 1.93 µM); in [4], 5 µg/mL (≈ 4.83 µM); in data set [5] it was 8 µg/mL (≈ 7.73 µM). In addition, the selectivity ratio in [6] amounted to 25. In data set [7], this compound yielded an HC50 of 50 µg/mL.
In the case of `CCCCCCCCCCCCCC(=O)N[C@@H](CCCCN)C(=O)N[C@@H](CCCCN)CN(CC(=O)N[C@@H](CCCCN)CN(CC(N)=O)S(=O)(=O)Cc1ccccc1)S(=O)(=O)Cc1ccccc1`, the MIC in data set [1] came out at 8 µg/mL (≈ 7.95 µM); in data set [2], 5 µg/mL (≈ 4.97 µM); in data set [3] it was 2 µg/mL (≈ 1.99 µM); in [4], 5 µg/mL (≈ 4.97 µM); in [5], 5 µg/mL (≈ 4.97 µM). Moreover, the selectivity ratio in data set [6] stood at 50. In [7], this compound came in with an HC50 of 100 µg/mL.
With `CCCCCCCCCCCCCCCC(=O)N[C@@H](CCCCN)C(=O)N[C@@H](CCCCN)CN(CC(N)=O)S(=O)(=O)Cc1ccccc1`, the MIC in [1] was determined as 5 µg/mL (≈ 7.05 µM); in [2], 20 µg/mL (≈ 28.2 µM); in [3], 5 µg/mL (≈ 7.05 µM); in [4], 5 µg/mL (≈ 7.05 µM); in [5] it was 5 µg/mL (≈ 7.05 µM).
`CCCCCCCCCCCCCCCC(=O)N[C@@H](CCCCN)CN(CC(=O)N[C@@H](CCCCN)CN(CC(N)=O)S(=O)(=O)Cc1ccccc1)S(=O)(=O)Cc1ccccc1`: the MIC in data set [1] was 8 µg/mL (≈ 8.83 µM); in data set [2], greater than 50 µg/mL; in data set [3], 8 µg/mL (≈ 8.83 µM); in data set [4], 20 µg/mL (≈ 22.1 µM); in data set [5], greater than 50 µg/mL.
Take `CCCCCCCCCCCCCC(=O)N[C@@H](CCCCN)C(=O)N[C@@H](CCCCN)CN(CC(N)=O)S(=O)(=O)Cc1ccccc1`: the result in [8], in data set [9], in data set [10], in data set [11], in [12] and in [13] was Active. The MIC worked out at 5 µg/mL (≈ 7.34 µM) in data set [1]; 5 µg/mL (≈ 7.34 µM) in data set [2]; 5 µg/mL (≈ 7.34 µM) in data set [3]; 5 µg/mL (≈ 7.34 µM) in data set [4]; 2 µg/mL (≈ 2.94 µM) in data set [5]. Besides, the selectivity ratio in [6] worked out at 25. Moreover, the HC50 in [7] turned out to be 125 µg/mL.
As for `CCCCCCCCCCCC(=O)N[C@@H](CCCCN)C(=O)N[C@@H](CCCCN)CN(CC(N)=O)S(=O)(=O)Cc1ccccc1`, the MIC was greater than 50 µg/mL in [1]; 8 µg/mL (≈ 12.3 µM) in data set [2]; 20 µg/mL (≈ 30.6 µM) in [3]; 20 µg/mL (≈ 30.6 µM) in [4]; 5 µg/mL (≈ 7.66 µM) in [5].
